Active and inactive are the calls of the source. No cut-off for these calls is given here.

The test system of test [1] is Fasciola hepatica. The experiment in a line: Antiparasitic activity against Fasciola hepatica infected in rat assessed as reduction in worm burden at 50 mg/kg, po administered as single dose measured after 6 days post treatment. It counts as functional. Details: scale not given: the % may be the effect or the level left. The procedure, abridged:
(§1)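 Rats harbouring adult F. hepatica, treated at 8–13 weeks post-infection with a single oral dose given as a suspension in 7% (v/v) Tween 80 and 3% (v/v) EtOH. Killed at day 6 post-treatment. Adult flukes recovered from bile ducts and livers. Worm burden reduction taken from mean total worm burdens of treated versus untreated control rats. Cures = rats cured/rats treated. Significance by Kruskal-Wallis test.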

Test [2] concerns Fasciola hepatica. The experiment in a line: Antiparasitic activity against Fasciola hepatica infected in rat assessed as cure rate at 50 mg/kg, po administered as single dose measured after 6 days post treatment. It counts as functional, organism-based. Details: dose 50 mg/kg. The method, boiled down:
as §1

For test [3], the system named is Fasciola hepatica. The experiment in a line: Antiparasitic activity against Fasciola hepatica infected in rat assessed as reduction in worm burden at 100 mg/kg, po administered as single dose measured after 6 days post treatment. Type of test: functional. Details: scale not given: the % may be the effect or the level left. The method, boiled down: as §1
The test system of test [4] is Fasciola hepatica. As to the kind of experiment: Antiparasitic activity against Fasciola hepatica infected in rat assessed as cure rate at 100 mg/kg, po administered as single dose measured after 6 days post treatment. Type of test: functional, organism-based. Details: dose 100 mg/kg. The procedure, abridged: as §1
Test [5] deals with Fasciola hepatica. As to the kind of experiment: Antiparasitic activity against Fasciola hepatica infected in rat assessed as reduction in worm burden at 25 mg/kg, po administered as single dose measured after 6 days post treatment. It counts as functional. Details: scale not given: the % may be the effect or the level left. The procedure, abridged:
as §1

Test [6] has as its system Fasciola hepatica. The experiment in a line: Antiparasitic activity against Fasciola hepatica infected in rat assessed as cure rate at 25 mg/kg, po administered as single dose measured after 6 days post treatment. Type of test: functional, organism-based. Details: dose 25 mg/kg. The method, boiled down: as §1

As to `O=C(O)c1ccc(C2CCC3(CC2)OOC2(O3)C3CC4CC(C3)CC2C4)cc1` (centres undefined), the Activity with Fasciola hepatica [1] is 19%; in the test with Fasciola hepatica [3], 100%. The result in the test on Fasciola hepatica [2] was inactive. Also, the result in the test on Fasciola hepatica [4] was Active.
Regarding `O=C(O)[C@H]1CC[C@]2(CC1)COC1(CCCCC1)OO2`, the Activity is listed as 71% with Fasciola hepatica [1] and 100% in the test on Fasciola hepatica [3]. Also, in the test with Fasciola hepatica [2], the result was inactive. Moreover, in the test on Fasciola hepatica [4], the result was Active.
For `O=C(O)[C@H]1CC[C@@]2(CC1)OOC1(CCCCC1)O2`, the Activity in the test with Fasciola hepatica [3] was 26%. Also, the outcome with Fasciola hepatica [4] was inactive.
On to `O=C(O)[C@H]1CC[C@]2(CC1)COC1(OO2)C2CC3CC(C2)CC1C3` (some centres undefined), for which the Activity with Fasciola hepatica [3] came to 61%.
Consider `O=C(O)C[C@H]1CC[C@]2(CC1)COC1(OO2)C2CC3CC(C2)CC1C3` (some centres undefined), for which the figures for the Activity in the test with Fasciola hepatica [1], in the test on Fasciola hepatica [5] and in the test with Fasciola hepatica [3] were 100%, 88% and 100%, respectively. The outcome in the test with Fasciola hepatica [2] and in the test with Fasciola hepatica [4] was Active.
As for `O=C(O)CC1CCC2(CC1)OOC1(OO2)C2CC3CC(C2)CC1C3` (centres undefined), the Activity worked out at 100% in the test with Fasciola hepatica [1], 71% in the test with Fasciola hepatica [5] and 100% in the test with Fasciola hepatica [3]. Also, the outcome in the test on Fasciola hepatica [2] and with Fasciola hepatica [4] was Active. The outcome in the test on Fasciola hepatica [6] was inactive.
With `O=C(O)c1ccc([C@H]2CC[C@]3(CC2)COC2(OO3)C3CC4CC(C3)CC2C4)cc1` (some centres undefined), the Activity with Fasciola hepatica [1] is 100%; in the test with Fasciola hepatica [5], 0%; in the test on Fasciola hepatica [3], 100%. Further, the result with Fasciola hepatica [2] and in the test on Fasciola hepatica [4] was Active.
Regarding `O=C(O)C[C@H]1CC[C@]2(CC1)OOC1(O2)C2CC3CC(C2)CC1C3` (some centres undefined), the Activity in the test with Fasciola hepatica [3] is recorded as 100%. Also, the result in the test with Fasciola hepatica [4] was Active.
The corresponding values for `O=C(O)CC1CCC2(CC1)OCC1(OO2)C2CC3CC(C2)CC1C3` (centres undefined) are 0% and “inactive”.
As to `O=C(O)c1ccc(C2CCC3(CC2)OOC2(OO3)C3CC4CC(C3)CC2C4)cc1` (centres undefined), the Activity in the test with Fasciola hepatica [3] is reported as 92%.
For `C[C@H]1[C@H](OC(=O)CCC(=O)O)O[C@@H]2O[C@@]3(C)CC[C@H]4[C@H](C)CC[C@@H]1[C@@]24OO3` [ARTESUNATE], the Activity in the test with Fasciola hepatica [3] is given as 30%.
Same read-out and setting: the same measure for `O=C(O)C[C@H]1CC[C@]2(CC1)COC1(CCCCC1)OO2`: 95%.
On to `O=C(O)[C@H]1CC[C@]2(CC1)OO[C@]1(O2)C2CC3CC(C2)CC1C3`, for which the Activity in the test on Fasciola hepatica [3] is on record as 52%. The outcome with Fasciola hepatica [4] was inactive.
On the same counts, the results for `O=C(O)CC1CCC2(CC1)OOC1(CCCCC1)OO2` are 29% and “inactive”.
Consider `O=C(O)C1CCC2(CC1)OOC1(CCCCC1)OO2`, for which the Activity in the test on Fasciola hepatica [1] is on record as 61%; with Fasciola hepatica [3], 100%. Moreover, in the test with Fasciola hepatica [4], the result was Active.
Turning to `O=C(O)C1CCC2(CC1)OOC1(OO2)C2CC3CC(C2)CC1C3` (centres undefined), the Activity in the test with Fasciola hepatica [1] is on record as 48%; in the test with Fasciola hepatica [3], 100%. Further, the result in the test with Fasciola hepatica [4] was Active.

Source of the values: ChEMBL document CHEMBL1828617, “The activity of dispiro peroxides against Fasciola hepatica” (2011).
